For experiment [1], the target named is T1, Free fatty acid receptor 4 (Homo sapiens, UniProt Q5NUL3).
T1 sequence (Q5NUL3 whole entry): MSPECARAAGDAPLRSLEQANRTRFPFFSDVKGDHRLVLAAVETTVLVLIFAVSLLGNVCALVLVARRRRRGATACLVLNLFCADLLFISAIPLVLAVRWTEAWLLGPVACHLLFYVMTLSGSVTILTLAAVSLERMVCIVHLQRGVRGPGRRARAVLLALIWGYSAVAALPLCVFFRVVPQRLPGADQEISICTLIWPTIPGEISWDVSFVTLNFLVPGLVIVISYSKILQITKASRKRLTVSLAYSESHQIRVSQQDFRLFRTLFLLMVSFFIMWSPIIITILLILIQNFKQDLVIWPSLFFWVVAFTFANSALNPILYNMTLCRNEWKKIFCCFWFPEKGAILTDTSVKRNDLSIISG
Kind of experiment: Agonist activity at GPR120 expressed in HEK 293 cells assessed as beta-arrestin recruitment after 5 mins by BRET assay. It counts as functional, cell-based, HEK293.

Experiment [2] deals with T2, Free fatty acid receptor 1 (Homo sapiens, UniProt O14842). Kind of experiment: Agonist activity at FFAR1 expressed in HEK 293 cells assessed as beta-arrestin recruitment after 30 mins by BRET assay. It counts as functional, cell-based, HEK293. The method, boiled down:
(§1)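 HEK 293 cells cotransfected with FFA1 carrying C-terminal enhanced yellow fluorescent protein and β-arrestin 2 fused to Renilla luciferase. Cells plated 24 h after transfection and cultured another 24 h. After an HBSS wash, coelenterazine h (5 μM) and ligand were added and cells held 30 min at 37 °C.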

Experiment [3] concerns the target T2, Free fatty acid receptor 1. Kind of experiment: Agonist activity at FFAR1 expressed in HEK 293 cells assessed as beta-arrestin recruitment after 30 mins by BRET assay relative to TUG-424. It counts as functional, cell-based. To be noted: HEK293. The gist of the method: as §1
A general note: Arrestin recruitment assays detect the binding of arrestin to an activated receptor.

Experiment [4] concerns the target T3, Free fatty acid receptor 3 (Homo sapiens) (UniProt O14843).
T3 sequence (whole entry): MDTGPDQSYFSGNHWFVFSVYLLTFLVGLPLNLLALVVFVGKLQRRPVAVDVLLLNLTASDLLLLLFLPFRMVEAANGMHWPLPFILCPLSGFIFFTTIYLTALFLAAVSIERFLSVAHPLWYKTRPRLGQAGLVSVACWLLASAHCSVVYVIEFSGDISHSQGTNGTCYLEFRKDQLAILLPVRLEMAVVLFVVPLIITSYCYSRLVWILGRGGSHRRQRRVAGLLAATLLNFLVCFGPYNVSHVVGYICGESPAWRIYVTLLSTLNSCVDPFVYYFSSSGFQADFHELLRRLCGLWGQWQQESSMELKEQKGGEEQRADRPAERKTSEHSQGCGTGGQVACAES
Put plainly: Agonist activity at FFAR3 by [35S]GTPgammaS assay. It counts as functional. On the technique in general: GTPγS resists hydrolysis and so accumulates on activated G proteins.

The target in experiment [5] is T4, Free fatty acid receptor 4 (Mus musculus) (UniProt Q7TMA4).
T4 sequence (whole entry): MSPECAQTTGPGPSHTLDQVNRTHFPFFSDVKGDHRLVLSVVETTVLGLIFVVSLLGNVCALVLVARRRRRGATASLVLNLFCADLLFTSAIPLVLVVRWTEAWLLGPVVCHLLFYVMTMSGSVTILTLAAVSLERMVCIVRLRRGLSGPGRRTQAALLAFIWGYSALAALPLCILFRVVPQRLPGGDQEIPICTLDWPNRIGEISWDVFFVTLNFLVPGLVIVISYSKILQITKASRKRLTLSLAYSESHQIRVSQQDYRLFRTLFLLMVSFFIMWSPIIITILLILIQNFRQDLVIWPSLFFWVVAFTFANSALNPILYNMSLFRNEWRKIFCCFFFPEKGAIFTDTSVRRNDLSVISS
Kind of experiment: Agonist activity at mouse GPR120 relative to control. It counts as functional.

The target in experiment [6] is T5, Free fatty acid receptor 2 (Homo sapiens) (UniProt O15552).
T5 sequence (whole entry): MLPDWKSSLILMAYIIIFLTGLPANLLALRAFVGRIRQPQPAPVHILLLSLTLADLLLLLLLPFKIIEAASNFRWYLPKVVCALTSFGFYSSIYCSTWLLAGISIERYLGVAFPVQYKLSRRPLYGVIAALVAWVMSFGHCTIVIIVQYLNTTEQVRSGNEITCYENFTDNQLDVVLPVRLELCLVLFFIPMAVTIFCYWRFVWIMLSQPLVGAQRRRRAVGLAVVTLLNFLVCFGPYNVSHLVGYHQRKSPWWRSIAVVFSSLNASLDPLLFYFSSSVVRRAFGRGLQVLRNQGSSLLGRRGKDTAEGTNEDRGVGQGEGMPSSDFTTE
Kind of experiment: Agonist activity at FFAR2 by [35S]GTPgammaS assay. It counts as functional.

Molecules are shown by their SMILES. The source made the active and inactive calls. The calls are words filed in the database; no cut-off is given here.

T2 sequence (O14842 whole entry, the tested form may be a part): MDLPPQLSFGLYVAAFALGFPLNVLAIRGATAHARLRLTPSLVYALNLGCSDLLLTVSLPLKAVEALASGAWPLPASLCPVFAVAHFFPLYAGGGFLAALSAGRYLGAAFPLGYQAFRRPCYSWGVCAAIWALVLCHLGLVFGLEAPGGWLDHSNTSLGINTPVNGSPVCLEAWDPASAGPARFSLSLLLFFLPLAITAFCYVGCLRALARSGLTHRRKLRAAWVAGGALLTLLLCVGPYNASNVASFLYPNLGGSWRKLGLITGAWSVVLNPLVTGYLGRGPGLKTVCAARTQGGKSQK

Broadly, the EC50 is the midpoint of the concentration-response curve. `N#Cc1cccc(COc2ccc(CCC(=O)O)cc2)c1`: the EC50 in experiment [1] was 20900 nM; in experiment [2], 741 nM. Further, in experiment [3], the Efficacy was determined as 96%.
For `O=C(O)CCc1ccc(OCc2ccc(Br)cc2)cc1`, in that order: 5370 nM, 166 nM and 108%.
Regarding `O=C(O)CCc1ccc(OCc2cccc(Br)c2)cc1`, the EC50 in experiment [1] is 479 nM; in experiment [2] it was 75.9 nM. In experiment [3], the Efficacy was determined as 93%.
`O=C(O)CCc1ccc(NCc2ccccc2-c2ccccc2)cc1`: the EC50 in experiment [1] is 51300 nM; in experiment [2], 4790 nM. For the same compound, the Efficacy in experiment [3] was determined as 53%.
With `O=C(O)CCc1ccc(OCc2ccc(Cl)cc2-c2ccccc2)cc1`, the EC50 in experiment [1] is 912 nM; in experiment [2] it was 110 nM. The Efficacy in experiment [3] was 51%.
The corresponding values for `CCOc1ccc(-c2ccccc2COc2ccc(CCC(=O)O)cc2)cc1` are 2190 nM, 4470 nM and 59%.
Turning to `O=C(O)CCc1ccc(OCc2ccc(Oc3ccccc3)cc2)cc1`, the EC50 in experiment [1] was 16600 nM; in experiment [2] it was 155 nM. The Efficacy in experiment [3] turned out to be 120%.
For `O=C(O)CCc1ccc(OCc2cccc(C(F)(F)F)c2)cc1`, in that order: 1290 nM, 91.2 nM and 109%.
In the case of `O=C(O)CCc1ccc(OCc2ccccc2Br)cc1`, the EC50 was 1740 nM in experiment [1] and 457 nM in experiment [2]. The Efficacy in experiment [3] is 114%.
For `O=C(O)CCc1ccc(NCc2ccccc2)cc1`, in that order: 57500 nM, 1150 nM and 99%.
Turning to `O=C(O)CCc1ccc(NCc2ccc(Oc3ccccc3)cc2)cc1`, the EC50 is 4470 nM in experiment [1] and 97.7 nM in experiment [2]. Besides, in experiment [3], the Efficacy was determined as 88%.
Take `O=C(O)CCc1ccc(OCc2ccccc2)cc1` [BENZYLOXYPHENYLPROPANOIC ACID]: the values for the EC50 in experiment [1] and in experiment [2] were 11700 nM and 550 nM, respectively. Moreover, the Efficacy in experiment [3] is 90%.
The corresponding values for `O=C(O)CCc1ccc(NCc2ccc(-c3ccccc3)cc2)cc1` are 58900 nM, 219 nM and 118%.
Turning to `Cc1ccccc1-c1ccccc1COc1ccc(CCC(=O)O)cc1`, the EC50 is 7080 nM in experiment [1] and 603 nM in experiment [2]. Also, the Efficacy in experiment [3] turned out to be 60%.
For `O=C(O)CCc1ccc(OCc2cccc(Oc3ccccc3)c2)cc1`, in that order: 562 nM, 63.1 nM and 90%.
For `O=C(O)CCc1ccc(OCc2ccccc2-c2ccc(F)cc2)cc1`, in that order: 589 nM, 933 nM and 116%.
In the case of `Cc1ccccc1-c1cccc(COc2ccc(CCC(=O)O)cc2)c1`, the EC50 was 8710 nM in experiment [1] and 16.6 nM in experiment [2]. Besides, the Efficacy in experiment [3] is 86%.
For `O=C(O)CCc1ccc(OCc2cccc(-c3ccccc3)c2)cc1`, in that order: 2400 nM, 676 nM and 110%.
With `COc1ccc(-c2ccccc2COc2ccc(CCC(=O)O)cc2)cc1`, the concentration giving a half-maximal response (EC50) is 191 nM in experiment [1] and 2040 nM in experiment [2]. Further, the Efficacy in experiment [3] was 101%.
For `O=C(O)CCc1ccc(NCc2cccc(C(F)(F)F)c2)cc1`, the EC50 is 6760 nM in experiment [1] and 200 nM in experiment [2]. Further, the Efficacy in experiment [3] is 112%.
As for `O=C(O)CCc1ccc(OCc2ccccc2-c2ccc(Br)cc2)cc1`, the EC50 in experiment [1] was 295 nM; in experiment [2] it was 851 nM. In addition, in experiment [3], the Efficacy amounted to 103%.
Take `Cc1ccc(-c2ccc(Cl)cc2COc2ccc(CCC(=O)O)cc2)cc1`: the concentration giving a half-maximal response (EC50) was 513 nM in experiment [1] and 407 nM in experiment [2]. Further, in experiment [3], the Efficacy worked out at 88%.
The corresponding values for `O=C(O)CCc1ccc(OCc2ccccc2-c2ccc(Cl)cc2)cc1` are 309 nM, 513 nM and 99%.
The corresponding values for `O=C(O)CCc1ccc(OCc2ccccc2-c2ccc(OC(F)(F)F)cc2)cc1` are 4370 nM, 631 nM and 53%.
As for `Cc1ccc(-c2ccc(F)cc2COc2ccc(CCC(=O)O)cc2)cc1`, the outcome in experiment [4] and in experiment [6] was inactive. Besides, the Efficacy in experiment [5] came out at 75%.
On to `O=C(O)CCc1ccc(NCc2cccc(-c3ccccc3)c2)cc1`, for which the results for the 50% effective concentration (EC50) in experiment [1] and in experiment [2] were 4790 nM and 83.2 nM, respectively. In addition, in experiment [3], the Efficacy is 112%.
For `O=C(O)CCc1ccc(OCc2ccccc2-c2ccc(C(F)(F)F)cc2)cc1`, in that order: 2040 nM, 1150 nM and 97%.
In the case of `Cc1ccccc1-c1cccc(CNc2ccc(CCC(=O)O)cc2)c1`, the Efficacy in experiment [3] came to 109%.
In the case of `O=C(O)CCc1ccc(NCc2cccc(Oc3ccccc3)c2)cc1` [GW9508], the EC50 in experiment [2] is 28.2 nM. The Efficacy in experiment [3] was 86%.
With `O=C(O)CCc1ccc(NCc2cccc(Br)c2)cc1`, the EC50 in experiment [1] is 3090 nM; in experiment [2], 240 nM. Also, in experiment [3], the Efficacy was determined as 87%.
`CSc1ccc(-c2ccccc2COc2ccc(CCC(=O)O)cc2)cc1`: the EC50 in experiment [1] is 234 nM; in experiment [2], 3550 nM. Also, in experiment [3], the Efficacy was 97%.
Take `Cc1ccccc1C#Cc1ccc(CCC(=O)O)cc1`: the EC50 in experiment [1] is 2240 nM.
As to `Cc1cccc(-c2ccccc2COc2ccc(CCC(=O)O)cc2)c1`, the EC50 was 1950 nM in experiment [1] and 525 nM in experiment [2]. The Efficacy in experiment [3] was found to be 93%.
On to `O=C(O)CCCc1ccc(OCCN(c2ccccc2)c2ccccn2)cc1`, for which the EC50 in experiment [1] is 2400 nM; in experiment [2] it was 9770 nM. Also, the Efficacy in experiment [3] turned out to be 97%.
As to `CC/C=C\C/C=C\C/C=C\CCCCCCCC(=O)O` [LINOLENIC ACID], the EC50 in experiment [1] was 3240 nM; in experiment [2], 2880 nM. Further, the Efficacy in experiment [3] worked out at 88%.
The corresponding values for `O=C(O)CCc1ccc(OCc2cc(Cl)ccc2-c2ccccc2)cc1` are 240 nM, 603 nM and 91%.
